Screening results deposited in PubChem BioAssay by several laboratories.
MC4R ag barr: MC4R agonists recruiting beta-arrestin, primary screen, cell-based, luminescence, agonist arm of biased-ligand search; Melanocortin receptor 4 (Homo sapiens), P32245; U2OS MC4R beta-arrestin complementation; percent of melanotan II response, DMSO zero; activation, % at 8.9 µM; 0.98% of 360,000 active;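 active = activation above a per-plate cutoff, the mean activation of sample wells on that plate plus 3 SD, cut at about 8% in these data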
Target sequence (P32245 whole entry, looked up): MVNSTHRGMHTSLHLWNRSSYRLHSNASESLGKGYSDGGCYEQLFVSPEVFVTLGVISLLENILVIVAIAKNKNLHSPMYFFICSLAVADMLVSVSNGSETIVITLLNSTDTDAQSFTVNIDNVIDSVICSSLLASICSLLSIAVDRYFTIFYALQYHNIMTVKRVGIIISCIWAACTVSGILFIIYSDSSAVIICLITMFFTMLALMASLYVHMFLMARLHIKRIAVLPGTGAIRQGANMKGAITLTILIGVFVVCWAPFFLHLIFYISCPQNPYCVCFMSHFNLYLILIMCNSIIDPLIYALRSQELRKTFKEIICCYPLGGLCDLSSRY
Efflux pump mplx: inhibitors of Candida efflux pumps in yeast, primary screen, S. cerevisiae, Nile Red, multiplex; inhibition, % at 10 µM; 0.44% of 330,000 active; S. cerevisiae Candida pump triplex; AID 485275, 2010;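 active = plate passing quality check with inhibition over a set limit, or well fluorescence over plate mean plus 4 SD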;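 also: Nile Red retained in pooled yeast measured as flow cytometry median fluorescence; higher means more Nile Red kept so more efflux inhibition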
TAG inh: inhibitors of triacylglycerol accumulation, primary screen, cell-based, uHTS, fluorescence, H9c2 | H9c2 cells, Nile Red lipid (TAG) fluorescence; cells loaded with 200 µM oleic acid | inhibition, % at 12.5 µM | 0.66% of 230,000 active;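 active = pattern-corrected inhibition of lipid staining of at least 50% with the nuclear-stain viability signal not falling by more than 50%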
Calb FLC: C. albicans growth inhibition with fluconazole, primary screen, CaCi-2 strain, Alamar Blue fluorescence; C. albicans CaCi-2 + fluconazole, 48 h; growth inhibition, % (concentration not given with the values); 0.57% of 300,000 active; AID 1979, 2009;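 active = growth inhibition above about 58% in most replicates, limit read from the data, passing the limit was not always enough; inconclusive = exactly half the replicates above a set limit; inactive = most replicates below a set limit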;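 also: all wells also contain fluconazole at 8 µg/ml as a sub-toxic cotreatment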
GalR3 antag: GalR3 antagonists in HEK293 cells, primary screen, cell-based, fluorescence readout | 0.44% of 360,000 active | inhibition, % at 3 µM | HEK293 GalR3-CNG cAMP membrane potential fluorescence; galR3 body fused to GalR1 C-terminus;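 active = inhibition above the screen-wide average plus 3 SD, cut at about 13% in these data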;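 also: forskolin and galanin both at EC90 stimulate the cells; cAMP rise reported by CNG channel membrane potential dye signal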
Target sequence (O60755 1-299 limits assumed): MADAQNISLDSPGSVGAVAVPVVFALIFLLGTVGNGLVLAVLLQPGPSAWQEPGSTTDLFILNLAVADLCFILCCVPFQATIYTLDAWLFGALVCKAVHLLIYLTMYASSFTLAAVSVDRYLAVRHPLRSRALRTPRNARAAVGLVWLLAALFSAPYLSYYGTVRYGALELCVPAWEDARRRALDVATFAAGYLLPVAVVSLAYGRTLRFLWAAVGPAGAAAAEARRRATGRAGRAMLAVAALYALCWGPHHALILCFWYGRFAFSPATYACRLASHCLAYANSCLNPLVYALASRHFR
MC4R antag cAMP: MC4R antagonists of cAMP signaling, primary screen, cell-based, TR-FRET, antagonist arm of biased-ligand search; inhibition, % at 6.5 µM; 0.48% of 360,000 active; MC4R-expressing cells, MTII-stimulated cAMP, LANCE TR-FRET;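 active = inhibition above its plate's cutoff, the mean of tested wells on that plate plus 3 SD, cut at about 29% in these data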
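Material: U2OS-MC4R stable cell line | Reagent: Melanotan II challenge after compound preincubation | Doses: One concentration, 6.5 µM nominal | Incubation: 30-min compound preincubation, 1-h Melanotan II challenge, 1-h detection, room temperature | Signal: TR-FRET cAMP assay | Replicates: One well per compound, no replicates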
GalR3 conf: GalR3 antagonist hit confirmation, cell-based, fluorescence, triplicate | shares compounds with GalR3 antag | HEK293 GalR3 CNG cAMP biosensor, membrane potential fluorescence; galR3 fused to GalR1 carboxy tail; challenged with forskolin and galanin at EC90 | inhibition, % at 3 µM | 59% of 1,600 active;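 active = inhibition above the primary screen's cutoff, the mean inhibition of all screened compounds plus 3 SD, cut at about 13% in these data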
HEK-CNG parental: nonspecific cAMP agonists in parental HEK-CNG cells, counter-screen for GalR3 antagonist project, cell-based, fluorescence, high throughput | shares compounds with GalR3 antag | HEK293-CNG parental cells, cAMP membrane potential fluorescence; normalised: DMSO wells 0%, forskolin wells 100% | activation, % at 3 µM | 10% of 1,600 active | AID 652268, 2013; in the data active = activation above about 1.3%
Large screens that a line does not name were inactive (follow-up assays come after a bar, where shown). Hits are enriched below; roughly 2.9% of the tested compounds scored in any of these assays.

CSCc1ccc(C(=O)NCc2ccc(C)cc2)cc1	none (no result: TAG inh)
FC(F)(F)c1cc(-c2ccccc2)nc(N2CCCCCC2)n1	GalR3 antag 15 | GalR3 conf inactive | HEK-CNG parental inactive
CCOc1ccc(-c2ccc(SCC)nn2)cc1	none (no result: GalR3 antag) | GalR3 conf inactive | HEK-CNG parental inactive
CCOc1ccc(NC(=O)COC(=O)c2ncc(Cl)c(Cl)c2Cl)cc1	none (no result: TAG inh)
CCOC(=O)c1c(-c2ccccc2)csc1NC(=O)CSc1ccccc1	none (no result: TAG inh)
CCOc1cc(/C=C(/C#N)c2nc3ccccc3[nH]2)ccc1Oc1ccc([N+](=O)[O-])cn1	none (no result: TAG inh)
COc1ccc(CNC(=O)c2cccc3c(-c4cccnc4)coc23)cc1OC	GalR3 antag 89 (no result: Efflux pump mplx, Calb FLC) | GalR3 conf 106 | HEK-CNG parental inactive
CC(=O)/C=C/n1c(=S)oc2ccccc21	Calb FLC inconclusive, GalR3 antag 15 (no result: MC4R ag barr, TAG inh, MC4R antag cAMP) | GalR3 conf inactive | HEK-CNG parental 1.6
O=C(OC1CCOC1=O)c1ccc(N2CCCC2)c([N+](=O)[O-])c1 (stereo not given)	GalR3 antag 20 | GalR3 conf inactive | HEK-CNG parental inactive
Cc1ccc2c(c1)-n1c(nc3cc(Cl)ccc3c1=O)C(Cc1ccccc1)NC2=O (stereo not given)	none (no result: MC4R ag barr, TAG inh, Calb FLC, GalR3 antag, MC4R antag cAMP)
COc1cc(C(=O)Nc2cccc(S(=O)(=O)N3CCCC3)c2)cc(OC)c1C	GalR3 antag 14 | GalR3 conf inactive | HEK-CNG parental inactive
COc1ccc(C(Sc2ccccc2)c2ccccc2)cc1OC (stereo not given)	none
Clc1ccc(OCCN2CCN(c3ncnc4sccc34)CC2)cc1	Calb FLC 99.7, GalR3 antag 93.0 (no result: TAG inh) | GalR3 conf 107.0 | HEK-CNG parental inactive
O=C(Nc1ccc2c(c1)oc1ccccc12)c1ccc2c(c1)OCO2	none
CC(=O)c1c(C)[nH]c(C(=O)OCC(=O)Nc2cc(Cl)ccc2[N+](=O)[O-])c1C	GalR3 antag 93 | GalR3 conf 50 | HEK-CNG parental inactive
COc1cccc(-c2c(C(=O)N/N=C/c3sccc3C)nnn2-c2nonc2N)c1	none (no result: TAG inh, GalR3 antag) | GalR3 conf inactive | HEK-CNG parental inactive
O=C(N/N=C/c1ccccn1)c1cc(-c2ccc(Br)cc2)nc2ccccc12	none
C[C@H]1C[C@H]2[C@@H]3CCC4=CC(=O)C=C[C@]4(C)[C@@]3(F)[C@@H](O)C[C@]2(C)[C@@]1(O)C(=O)CO	GalR3 antag 28 | GalR3 conf 44 | HEK-CNG parental 3.9
COc1ccc(/C=C2/SC(=S)N(CCC(=O)O)C2=O)cc1	none (no result: TAG inh)
COc1ccc(Nc2nc(Cl)nc(NCCO)n2)cc1	GalR3 antag 20 (no result: TAG inh) | GalR3 conf inactive | HEK-CNG parental inactive
O=C(NCC1CCN(Cc2ccc(Cl)cc2)CC1)C1CCCN(c2ncnc3c2nc2n3CCCCC2)C1 (stereo not given)	GalR3 antag 61.7 (no result: TAG inh) | GalR3 conf 84.3 | HEK-CNG parental 2.0
COC(=O)C1=C(C)N(Cc2ccccc2)C(=NCc2ccc(OC)cc2)N[C@H]1c1cccc(F)c1	none
COc1ccc(C(CNC(=O)CCNS(=O)(=O)c2ccccc2)N2CCOCC2)cc1 (stereo not given)	none (no result: Efflux pump mplx, Calb FLC)
N#CC1=C(N)Oc2n[nH]c(-c3ccccc3)c2C1c1cccc(OC(=O)N2CCOCC2)c1 (stereo not given)	GalR3 antag 28.2 (no result: TAG inh) | GalR3 conf inactive | HEK-CNG parental inactive
O=C(NC(=S)Nc1ccccc1)c1ccc(-c2ccccc2)cc1	none (no result: TAG inh)
Cc1cc(C)n2nc(C(=O)NCc3ccccc3)nc2n1	none (no result: TAG inh, GalR3 antag) | GalR3 conf inactive | HEK-CNG parental inactive
NNC(=O)c1cc2c(N3CCC(Cc4ccccc4)CC3)ncnc2s1	GalR3 antag 28.9 | GalR3 conf 21.1 | HEK-CNG parental inactive
O=C(Cc1cn(Cc2ccccc2)c2ccccc12)Nc1ccc(Oc2cccnc2)cc1	none (no result: MC4R ag barr, Efflux pump mplx, TAG inh, Calb FLC, MC4R antag cAMP)
CC1(C)N=C(N)N=C(N)N1c1ccc(OCC(=O)N2CCOCC2)c(Cl)c1	none (no result: Efflux pump mplx, Calb FLC)
Cc1ccc(C)c(N(C)C(=O)c2cc3c(=O)[nH]c4ccc(C)cc4c3s2)c1	MC4R ag barr 9.1, GalR3 antag 16 | GalR3 conf 19 | HEK-CNG parental 3.2
CSc1ccc(C(=O)C2CCCN(C(=O)CCc3c(C)nn(C)c3C)C2)cc1 (stereo not given)	GalR3 antag 86 | GalR3 conf 95 | HEK-CNG parental inactive
CC(=O)OC[C@@H]1CN(Cc2ccccc2)C[C@H](n2cnc3c(N(C)C(C)C)ncnc32)O1	none (no result: Efflux pump mplx, Calb FLC)
CN(C)S(=O)(=O)c1ccc(C(=O)Nc2nc(-c3cc4ccccc4o3)cs2)cc1	GalR3 antag 93 (no result: TAG inh) | GalR3 conf 103 | HEK-CNG parental inactive
CC1=C(SCc2ccccc2)C(=O)c2ccccc2C1=O	none (no result: Efflux pump mplx, Calb FLC)
Cc1cc(/C=C(\C#N)C(=O)NCc2ccco2)c(C)n1-c1ccc(C(=O)O)cc1	none (no result: GalR3 antag) | GalR3 conf inactive | HEK-CNG parental inactive
CC(C)C[C@H]1CN([C@@H](CC(C)C)CN2CCCC2CN2C(=S)NC[C@@H]2Cc2ccccc2)C(=S)N1CCc1ccccc1 (stereo not given in full)	none (no result: MC4R ag barr, Efflux pump mplx, TAG inh, Calb FLC, MC4R antag cAMP)
Cn1nc(CC(=O)Nc2ccc3c(c2)OCCO3)c2ccccc2c1=O	GalR3 antag 100 | GalR3 conf 106 | HEK-CNG parental inactive
Cc1ccc(NC(=O)CSc2ccc3c(c2)OCCO3)c(O)c1	GalR3 antag 33 | GalR3 conf 75 | HEK-CNG parental inactive
CC(C)C[C@H]1COc2cccc(N3CCCC3)c2S(=O)(=O)N1	none (no result: MC4R ag barr, Efflux pump mplx, TAG inh, Calb FLC, MC4R antag cAMP)
COC(=O)c1cccc(NC(=S)Nc2cc(Cl)ccc2OC)c1	none
COc1cc(C(=O)N/N=C/c2sccc2C)cc(OC)c1OC	GalR3 antag 14 (no result: Efflux pump mplx) | GalR3 conf inactive | HEK-CNG parental 1.8
